Consider 22 compounds from ChEMBL document CHEMBL1143636, “A series of bisaryl imidazolidin-2-ones has shown to be selective and orally active 5-HT2C receptor antagonists” (Bioorg Med Chem Lett, 2005).

Data set [1] has as its system Rattus norvegicus. Briefly: Dose of compound required to reverse mCPP (7 mg/kg i.p.) induced hypolocomotion by 50%. It counts as functional. The essentials:
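In rats, hypolocomotion was induced with the 5-HT2C agonist mCPP at 7 mg/kg ip, given 30 min pretest. The value is the compound dose that reversed the mCPP-induced hypolocomotion by 50%.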

Data set [2] deals with 5-hydroxytryptamine receptor 2A (Homo sapiens, UniProt P28223). Briefly: Binding affinity for human 5-hydroxytryptamine 2A receptor expressed in HEK 293 cells using [3H]ketanserin. It counts as cell-based, HEK293.
Data set [3] addresses T1, 5-hydroxytryptamine receptor 2C (Homo sapiens, UniProt P28335).
T1 sequence (P28335 whole entry): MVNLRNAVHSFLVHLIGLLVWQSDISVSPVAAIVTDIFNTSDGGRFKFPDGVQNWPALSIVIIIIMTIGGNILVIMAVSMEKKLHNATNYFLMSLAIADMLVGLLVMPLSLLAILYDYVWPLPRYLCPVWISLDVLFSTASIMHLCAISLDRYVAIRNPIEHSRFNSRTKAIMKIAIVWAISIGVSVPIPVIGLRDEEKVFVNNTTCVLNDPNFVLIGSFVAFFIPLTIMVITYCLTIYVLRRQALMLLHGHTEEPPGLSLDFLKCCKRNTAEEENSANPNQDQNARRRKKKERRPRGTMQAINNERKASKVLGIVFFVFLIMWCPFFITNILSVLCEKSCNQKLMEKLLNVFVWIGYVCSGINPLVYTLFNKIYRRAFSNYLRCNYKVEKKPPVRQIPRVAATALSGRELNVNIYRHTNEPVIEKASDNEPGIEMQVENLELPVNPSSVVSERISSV
Briefly: Binding affinity for human 5-hydroxytryptamine 2C receptor expressed in HEK 293 cells using [3H]mesulergine. It counts as cell-based, HEK293.

The test system of data set [4] is Rattus norvegicus. The experiment in a line: Percentage reversal at 10 mg/kg po of mCPP (7 mg/kg i.p.) induced hypolocomotion; in active. It counts as functional, organism-based. On the set-up: dose 10 mg/kg. The essentials: (§1)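 Rats were given the test compound orally at 10 mg/kg. mCPP, a 5-HT2C agonist, was given at 7 mg/kg ip 20 min before testing to induce hypolocomotion. The read-out was the percentage reversal of mCPP-induced hypolocomotion.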

Data set [5] concerns the target 5-hydroxytryptamine receptor 2B (Homo sapiens, UniProt P41595). The experiment in a line: Binding affinity for human 5-hydroxytryptamine 2B receptor expressed in HEK 293 cells using [3H]5-HT. In kind it is cell-based, HEK293.
Data set [6] concerns Rattus norvegicus. Briefly: Percentage reversal at 10 mg/kg po of mCPP (7 mg/kg i.p.) induced hypolocomotion. It counts as functional. The essentials: as §1
Data set [7] can be described thus: In vivo clearance in rat was determined. It counts as ADME, organism-based.
Data set [8] has as its system Rattus norvegicus. Briefly: Percentage reversal at 10 mg/kg po of mCPP (7 mg/kg i.p.) induced hypolocomotion; IA = in active. It counts as functional, organism-based. Set-up: dose 10 mg/kg. The essentials: as §1

Activity calls are given as the source filed them. The rule behind the calls is not given here. Bounds are passed on as bounds.

Chain of 5-hydroxytryptamine receptor 2B (P41595 whole entry): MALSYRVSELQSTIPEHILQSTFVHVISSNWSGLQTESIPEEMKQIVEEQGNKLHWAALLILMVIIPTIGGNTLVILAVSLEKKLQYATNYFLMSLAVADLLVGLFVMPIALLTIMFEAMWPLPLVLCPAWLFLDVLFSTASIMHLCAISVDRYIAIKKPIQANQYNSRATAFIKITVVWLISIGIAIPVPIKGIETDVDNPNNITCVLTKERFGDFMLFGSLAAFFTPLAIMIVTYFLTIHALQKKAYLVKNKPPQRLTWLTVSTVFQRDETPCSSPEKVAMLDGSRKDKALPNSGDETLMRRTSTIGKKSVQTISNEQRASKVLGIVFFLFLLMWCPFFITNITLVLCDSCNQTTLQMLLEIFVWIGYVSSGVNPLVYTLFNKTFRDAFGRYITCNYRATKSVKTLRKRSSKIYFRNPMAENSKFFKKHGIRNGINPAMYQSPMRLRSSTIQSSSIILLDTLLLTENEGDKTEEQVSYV
Chain of 5-hydroxytryptamine receptor 2A (P28223 whole entry): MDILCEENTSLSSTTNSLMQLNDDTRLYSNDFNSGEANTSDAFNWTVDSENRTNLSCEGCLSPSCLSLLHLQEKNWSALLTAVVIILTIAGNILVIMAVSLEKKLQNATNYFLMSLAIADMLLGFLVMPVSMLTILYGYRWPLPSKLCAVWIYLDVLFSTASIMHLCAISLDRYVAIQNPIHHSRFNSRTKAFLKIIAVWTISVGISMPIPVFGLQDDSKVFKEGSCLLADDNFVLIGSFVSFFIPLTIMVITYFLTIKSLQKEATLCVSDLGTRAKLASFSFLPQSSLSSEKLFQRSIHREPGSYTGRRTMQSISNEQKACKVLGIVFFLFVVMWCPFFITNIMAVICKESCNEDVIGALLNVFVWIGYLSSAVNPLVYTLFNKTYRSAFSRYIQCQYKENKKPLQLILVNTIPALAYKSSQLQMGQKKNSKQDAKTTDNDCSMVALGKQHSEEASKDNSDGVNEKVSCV

As for `Cc1cc2c(cc1C(F)(F)F)N(C(=O)Nc1ccc(Oc3cccnc3C)nc1)CC2` [SB-243213], the ID50 in the data set on Rattus norvegicus [1] amounted to 0.7 mg/kg.
Broadly, the Ki is the equilibrium dissociation constant of an inhibitor or competing ligand from its target. A high value points to a looser hold on the target. Take `COc1ccc(-n2ccn(-c3cccc(F)c3)c2=O)cc1OCCN1CCCCC1`: the Ki in data set [2] is over 1000 nM; in data set [3] it was 6.31 nM; in data set [5] it was 2000 nM. Besides, the Reversal result with Rattus norvegicus [4] is “inactive”.
Broadly, the clearance is a measure of how efficiently the substance is removed, as volume per time. Regarding `COc1ccc(N2CCN(c3cccc(F)c3)C2=O)cc1OCCN1CCCCC1`, the Reversal with Rattus norvegicus [6] is recorded as 7%. The compound further registered a clearance in data set [7] of over 120 mL/min/kg. The Ki in data set [2] was 2000 nM; in data set [3], 1.58 nM; in data set [5], 501 nM.
On to `O=C1N(c2ccc(OCCN3CCCCC3)nc2)CCN1c1ccc(Cl)c(Cl)c1`, for which the results for the Ki in data set [2], in data set [3] and in data set [5] were 1000 nM, 25.1 nM and 158 nM, respectively.
Compound `Cc1cc2c(cc1C(F)(F)F)N(C(=O)Nc1ccc(OCc3ccccn3)nc1)CC2` displayed an ID50 in the data set on Rattus norvegicus [1] of 1 mg/kg.
For `COc1ccc(N2CCN(c3ccc(Cl)c(Cl)c3)C2=O)cc1OCCN(C)C`, the Ki in data set [2] is 501 nM; in data set [3] it was 1.26 nM. Moreover, the Reversal result in the data set with Rattus norvegicus [4] is “inactive”.
Regarding `COc1ccc(N2CCN(c3ccccc3Cl)C2=O)cc1OCCN1CCCCC1`, the Ki is 3980 nM in data set [2], 31.6 nM in data set [3] and over 7940 nM in data set [5].
With `COc1ccc(N2CCN(c3ccc(Cl)c(Cl)c3)C2=O)cc1OCCN1CCOCC1`, the Reversal in the data set with Rattus norvegicus [6] worked out at 7%. The Ki in data set [2] was over 5010 nM; in data set [3], 3.16 nM; in data set [5], 316 nM.
For `O=C1N(c2ccc(OCc3ccccn3)nc2)CCN1c1ccc(Cl)c(Cl)c1`, the figures for the Ki in data set [2], in data set [3] and in data set [5] were over 10000 nM, 398 nM and over 6310 nM, respectively.
As to `COc1ccc(N2CCN(c3ccc(Cl)c(Cl)c3)C2=O)cc1OCCN1CCCCC1`, the Reversal in the data set with Rattus norvegicus [6] worked out at 75%. In data set [7], this compound registered a clearance of 45 mL/min/kg. The Ki in data set [2] is 631 nM; in data set [3], 0.794 nM; in data set [5], 316 nM.
In the case of `COc1ccc(N2CC(=O)N(c3cccc(F)c3)C2=O)cc1OCCN1CCCCC1`, the Ki is over 10000 nM in data set [2], 50.1 nM in data set [3] and over 6310 nM in data set [5].
Consider `Cc1cc2c(cc1Cl)N(C(=O)Nc1ccc(Oc3cccnc3C)nc1)CC2` [SB-242084], for which the ID50 in the data set on Rattus norvegicus [1] was 2 mg/kg.
`COc1ccc(-n2ccn(-c3cc(F)cc(F)c3)c2=O)cc1OCCN1CCCCC1`: the results for the Ki in data set [2], in data set [3] and in data set [5] were over 10000 nM, 7.94 nM and over 7940 nM, respectively.
On to `COc1ccc(N2CCN(c3cc(F)cc(F)c3)C2=O)cc1OCCN1CCCCC1`, for which the Reversal in the data set with Rattus norvegicus [6] is 40%. The Ki in data set [2] is over 10000 nM; in data set [3] it was 1 nM; in data set [5] it was over 5010 nM.
Regarding `COc1cc2c(cc1OCCN1CCCCC1)N(C(=O)/C=C/c1ccccc1Cl)CC2`, the Reversal in the data set with Rattus norvegicus [6] is 71%. Further, the Ki in data set [2] is 398 nM; in data set [3], 0.631 nM; in data set [5], 126 nM.
For `COc1ccc(N2CCN(c3ccccc3)C2=O)cc1OCCN1CCCCC1`, the figures for the Ki in data set [2], in data set [3] and in data set [5] were 2510 nM, 1.26 nM and 1260 nM, respectively. Besides, the Reversal entry in the data set with Rattus norvegicus [4] is “inactive”.
On to `COc1ccc(N2CCN(c3cccc(Cl)c3Cl)C2=O)cc1OCCN1CCCCC1`, for which the Ki in data set [2] is 1580 nM; in data set [3], 10 nM; in data set [5] it was 1260 nM. Besides, in the data set with Rattus norvegicus [8], the Reversal entry is “inactive”.
With `COc1ccc(N2CCN(c3cccc(F)c3)C2=O)cc1OCCN1CCOCC1`, the Reversal with Rattus norvegicus [6] stood at 10%. In data set [7], this compound came in with a clearance of over 120 mL/min/kg. Moreover, the figures for the Ki in data set [2], in data set [3] and in data set [5] were over 6310 nM, 12.6 nM and 794 nM, respectively.
On to `COc1ccc(N2CCN(c3ccc(C)c(C(F)(F)F)c3)C2=O)cc1OCCN1CCCCC1`, for which the Ki in data set [2] was 398 nM; in data set [3], 2 nM; in data set [5], 79.4 nM. The Reversal result in the data set on Rattus norvegicus [4] was “inactive”.
The matching figures for `COc1ccc(N2CCN(c3ccc(C)c(C(F)(F)F)c3)C2=O)cc1OCCN1CCOCC1`: 3160 nM, 7.94 nM, 126 nM and “inactive”.
Take `COc1ccc(N2CCN(c3cccc(F)c3)C2=O)cc1OCCO`: the Ki is over 10000 nM in data set [2], 1260 nM in data set [3] and 1260 nM in data set [5].
Consider `COc1ccc(N2CCN(c3cccc(F)c3)C2=O)cc1OCCN(C)C`, for which, in the data set with Rattus norvegicus [6], the Reversal worked out at 40%. Moreover, the Ki in data set [2] is 2510 nM; in data set [3], 3.98 nM; in data set [5], 1580 nM.
